Series [1] concerns Mycobacterium tuberculosis. The series can be described thus: Antitubercular activity against Mycobacterium tuberculosis H37Rv. The class given is functional.
The test system of the next series is Aspergillus flavus. In words: Antifungal activity against Aspergillus flavus CCM 8363 at highest concentration measured after 24 to 48 hrs by alamar blue dye based broth microdilution assay. The class given is functional, organism-based.
Series [2] concerns Mycobacterium tuberculosis. The series can be described thus: Antimycobacterial activity against Mycobacterium tuberculosis H37Rv CNCTC My 331/88 after 14 days. The class given is functional. To be noted: H37Rv CNCTC My 331/88, 336 h. The gist of the method: (§1)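 M. tuberculosis strains (H37Rv and clinical MDR/XDR isolates) tested by microdilution in Šula's semisynthetic medium. Compounds were dissolved in DMSO and tested at 32 to 0.03 µM in twofold steps. Inoculum was a 1.0 McFarland suspension diluted 10-3. Plates were incubated at 37 °C and read at 14 and 21 days.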

The nature of series [3]: Cytotoxicity against human HepG2 cells assessed as cell viability at 30 uM after 48 hrs by CellTiter 96 aqueous one solution assay relative to control. The class given is cell-based. To be noted: read-out: Activity. The method in brief: (§2)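 HepG2 (DMEM, 10% FBS, 1 mM pyruvate) or A431 (DMEM, 10% FBS) seeded 10,000 cells/well, 24 h at 37 °C, 5% CO2, then 30 µM compound for 48 h. MTS reagent 60 min, absorbance 490 nm, background subtracted; 0.1% DMSO vehicle = 100%, 10% SDS = 0% viability.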

In a further series the test system is Enterococcus faecalis. In words: Antibacterial activity against Enterococcus faecalis ATCC 29212 CCM 4224 at highest concentration measured after 24 to 48 hrs by alamar blue dye based broth microdilution assay. The class given is functional, organism-based. (Alamar Blue is a resazurin reagent that responds to reducing activity.)
The test system of series [4] is Mycobacterium kansasii. In words: Antimycobacterial activity against Mycobacterium kansasii CNCTC My 235/80 after 21 days. In kind it is functional. Conditions: CNCTC My 235/80, 504 h. The method in brief: (§3)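 Microdilution in Šula's semisynthetic medium; compounds in DMSO at 32–0.03 µM. Inoculum from 1.0 McFarland suspension diluted 10-4. […] Isoniazid and rifampicin as reference drugs.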

Series [5] relates to Staphylococcus epidermidis. In words: Antibacterial activity against Staphylococcus epidermidis at highest concentration measured after 24 to 48 hrs by alamar blue dye based broth microdilution assay. In kind it is functional, organism-based.
The test system of the next series is Serratia marcescens. The series can be described thus: Antibacterial activity against Serratia marcescens at highest concentration measured after 24 to 48 hrs by alamar blue dye based broth microdilution assay. In kind it is functional, organism-based.
In series [6] the test system is Staphylococcus aureus. The series can be described thus: Antibacterial activity against Staphylococcus aureus subsp. aureus ATCC 29213 CCM 4223 at highest concentration measured after 24 to 48 hrs by alamar blue dye based broth microdilution assay. In kind it is functional, organism-based.
The next series has as its system HepG2. In words: Cytotoxicity against human HepG2 cells assessed as reduction in cell viability after 48 hrs by CellTiter 96 aqueous one solution assay. In kind it is cell-based. Conditions: HepG2, 48 h.
Series [7] in a line: Genotoxicity in Salmonella typhimurium TA98 at 30 uM in presence of rat liver S9 fraction by Ames test. In kind it is toxicity, subcellular. Conditions: salmonella enterica subsp. enterica serovar typhimurium, s9, 30 µM. The method in brief: (§4)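 Microplate fluctuation Ames reverse-mutation test following kit instructions; TA98 detects frameshift and TA100 base-exchange mutations. Compound at 30 µM final with Aroclor-1254-induced rat liver S9 plus cofactors.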
For orientation: The Ames test uses bacterial strains that need an amino acid and regain growth without it when mutated back.

A further series relates to A-431. In words: Cytotoxicity against human A431 cells assessed as reduction in cell viability after 48 hrs by CellTiter 96 aqueous one solution assay. In kind it is cell-based. To be noted: A-431, 48 h.
Series [8] has as its system Mycobacterium kansasii. The series can be described thus: Antimycobacterial activity against Mycobacterium kansasii CNCTC My 235/80 after 14 days. The class given is functional. Conditions: CNCTC My 235/80, 336 h. The method in brief: as §3
Series [9] deals with Mycobacterium avium. In words: Antimycobacterial activity against Mycobacterium avium CNCTC My 330/88 after 21 days. In kind it is functional. Conditions: CNCTC My 330/88, 504 h. The gist of the method:
(§5)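 M. avium was tested by microdilution in Šula's semisynthetic medium, with compounds dissolved in DMSO and serially diluted from 1000 down to 1. Inoculum was a 1.0 McFarland suspension diluted 10-5. Plates were incubated at 37 °C and read at 14 and 21 days. […] Isoniazid and rifampicin served as standards.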

Another series has as its system Klebsiella pneumoniae. In words: Antibacterial activity against Klebsiella pneumoniae at highest concentration measured after 24 to 48 hrs by alamar blue dye based broth microdilution assay. The class given is functional, organism-based.
The test system of series [10] is Mycobacterium tuberculosis. The series can be described thus: Antimycobacterial activity against XDR Mycobacterium tuberculosis Praha 131 after 21 days. In kind it is functional. Conditions: Praha 131, 504 h. The method in brief:
as §1

The subject of series [11] is Mycobacterium tuberculosis. In words: Antimycobacterial activity against Mycobacterium tuberculosis H37Rv CNCTC My 331/88 after 21 days. In kind it is functional. To be noted: H37Rv CNCTC My 331/88, 504 h. The gist of the method:
as §1

Another series has as its system Pichia kudriavzevii. The series can be described thus: Antifungal activity against Candida krusei ATCC 6258 CCM8271 at highest concentration measured after 24 to 48 hrs by alamar blue dye based broth microdilution assay. The class given is functional, organism-based.
The test system of the next series is Candida parapsilosis. In words: Antifungal activity against Candida parapsilosis ATCC 22019 CCM 8260 at highest concentration measured after 24 to 48 hrs by alamar blue dye based broth microdilution assay. In kind it is functional, organism-based.
For series [12], the system named is Trichophyton interdigitale. The series can be described thus: Antifungal activity against Trichophyton interdigitale ATCC 9533 CCM 8377 at highest concentration measured after 72 to 120 hrs by alamar blue dye based broth microdilution assay. The class given is functional.
The subject of another series is Pseudomonas aeruginosa. In words: Antibacterial activity against Pseudomonas aeruginosa ATCC 27853 CCM 3955 at highest concentration measured after 24 to 48 hrs by alamar blue dye based broth microdilution assay. In kind it is functional, organism-based.
The subject of series [13] is Mycobacterium kansasii. The series can be described thus: Antimycobacterial activity against Mycobacterium kansasii 6509/96 after 21 days. In kind it is functional. To be noted: 6509/96, 504 h. The method in brief:
as §3

A further series relates to Candida albicans. The series can be described thus: Antifungal activity against Candida albicans ATCC 24433 CCM 8320 at highest concentration measured after 24 to 48 hrs by alamar blue dye based broth microdilution assay. The class given is functional, organism-based.
For another series, the system named is Candida tropicalis. In words: Antifungal activity against Candida tropicalis ATCC 750 CCM 8264 at highest concentration measured after 24 to 48 hrs by alamar blue dye based broth microdilution assay. The class given is functional, organism-based.
Series [14] can be described thus: Genotoxicity in Salmonella typhimurium TA100 at 30 uM in presence of rat liver S9 fraction by Ames test. In kind it is toxicity, subcellular. To be noted: salmonella enterica subsp. enterica serovar typhimurium, s9, 30 µM. The gist of the method:
as §4

For another series, the system named is Aspergillus fumigatus. The series can be described thus: Antifungal activity against Aspergillus fumigatus ATCC 204305 at highest concentration measured after 24 to 48 hrs by alamar blue dye based broth microdilution assay. The class given is functional, organism-based.
Series [15] deals with Staphylococcus aureus. In words: Antibacterial activity against methicillin-resistant Staphylococcus aureus subsp. aureus ATCC 43300 CCM 4750 at highest concentration measured after 24 to 48 hrs by alamar blue dye based broth microdilution assay. In kind it is functional, organism-based.
In series [16] the test system is Mycobacterium avium. In words: Antimycobacterial activity against Mycobacterium avium CNCTC My 330/88 after 14 days. The class given is functional. Conditions: CNCTC My 330/88, 336 h. The gist of the method: as §5
Series [17] concerns Mycobacterium kansasii. In words: Antimycobacterial activity against Mycobacterium kansasii 6509/96 after 14 days. In kind it is functional. Conditions: 6509/96, 336 h. The method in brief:
as §3

In series [18] the test system is Mycobacterium kansasii. The series can be described thus: Antimycobacterial activity against Mycobacterium kansasii CNCTC My 235/80 after 7 days. In kind it is functional. Conditions: CNCTC My 235/80, 168 h. The method in brief: as §3
For series [19], the system named is Mycobacterium kansasii. The series can be described thus: Antimycobacterial activity against Mycobacterium kansasii 6509/96 after 7 days. In kind it is functional. To be noted: 6509/96, 168 h. The method in brief:
as §3

Series [20] concerns Mycobacterium tuberculosis. The series can be described thus: Antimycobacterial activity against XDR Mycobacterium tuberculosis Praha 131 after 14 days. In kind it is functional. Conditions: Praha 131, 336 h. The method in brief: as §1
The next series deals with Escherichia coli. In words: Antibacterial activity against Escherichia coli ATCC 25922 CCM 3954 at highest concentration measured after 24 to 48 hrs by alamar blue dye based broth microdilution assay. In kind it is functional, organism-based.
A short description of series [21]: Cytotoxicity against human A431 cells assessed as cell viability at 30 uM after 48 hrs by CellTiter 96 aqueous one solution assay relative to control. In kind it is cell-based, A-431. Conditions: read-out: Activity. The method in brief:
as §2

The test system of the next series is Lichtheimia corymbifera. The series can be described thus: Antifungal activity against Lichtheimia corymbifera CCM 8077 at highest concentration measured after 24 to 48 hrs by alamar blue dye based broth microdilution assay. In kind it is functional, organism-based.

This is an account of results in ChEMBL document CHEMBL4373711, “Development of 3,5-Dinitrophenyl-Containing 1,2,4-Triazoles and Their Trifluoromethyl Analogues as Highly Efficient Antitubercular Agents Inhibiting Decaprenylphosphoryl-β-d-ribofuranose 2'-Oxidase” (J Med Chem, 2019).

SMILES strings stand for the structures. ≈ marks a conversion by molar mass, not a printed value. Calls of active or inactive are those of the source. The rule behind the calls is not given here. Bounds are passed on as bounds.

The MIC is the lowest concentration found to suppress growth. A low value points to a more susceptible organism. As to `COc1nc2ccc(Br)cc2cc1[C@@H](c1ccccc1)[C@@](O)(CCN(C)C)c1cccc2ccccc12` [BEDAQUILINE], the MIC in series [1] turned out to be 0.05 µM (≈ 0.0278 µg/mL).

As for `O=[N+]([O-])c1cn2c(n1)OC[C@@H](OCc1ccc(OC(F)(F)F)cc1)C2` [PRETOMANID], the MIC in series [1] fell in the range of 0.05 to 0.7 µM (≈ 0.018 to 0.251 µg/mL).

In turn, `C[C@]1(COc2ccc(N3CCC(Oc4ccc(OC(F)(F)F)cc4)CC3)cc2)Cn2cc([N+](=O)[O-])nc2O1` registered an MIC in series [1] of 0.023 µM (≈ 0.0123 µg/mL).

The MIC99 is the lowest concentration that inhibits either 99% of growth or 99% of the strains tested, depending on the study. Low values mean higher susceptibility, high ones lower susceptibility. A word on the IC50: it is the concentration at which inhibition is half-maximal. Turning to `Cn1c(SCc2ccc(Cl)cc2)nnc1-c1cc([N+](=O)[O-])cc([N+](=O)[O-])c1`, the result (in the series with Aspergillus flavus; with Enterococcus faecalis; in [5]; in the series with Serratia marcescens; with Staphylococcus aureus [6]; in the series on Klebsiella pneumoniae) was inactive. In addition, the outcome (in the series on Pichia kudriavzevii; in the series on Candida parapsilosis; in series [12]; in the series with Pseudomonas aeruginosa; in the series on Candida albicans; in the series on Candida tropicalis) was inactive. Besides, the result with Aspergillus fumigatus, with Staphylococcus aureus [15], in the series with Escherichia coli and with Lichtheimia corymbifera was inactive. For the same compound, the MIC99 in series [2] turned out to be 0.125 µM (≈ 0.0507 µg/mL); in the series on Mycobacterium kansasii [4], 0.5 µM (≈ 0.203 µg/mL); against Mycobacterium kansasii [8] it was 0.5 µM (≈ 0.203 µg/mL); against Mycobacterium avium [9], 8 µM (≈ 3.25 µg/mL); in [10], 0.125 µM (≈ 0.0507 µg/mL); in series [11], 0.125 µM (≈ 0.0507 µg/mL). Besides, the MIC99 was found to be 0.5 µM (≈ 0.203 µg/mL) with Mycobacterium kansasii [13]; 8 µM (≈ 3.25 µg/mL) against Mycobacterium avium [16]; 0.25 µM (≈ 0.101 µg/mL) against Mycobacterium kansasii [17]; 0.25 µM (≈ 0.101 µg/mL) against Mycobacterium kansasii [18]; 0.125 µM (≈ 0.0507 µg/mL) against Mycobacterium kansasii [19]; 0.125 µM (≈ 0.0507 µg/mL) in series [20]. The values for the viability at 48 h, 30 µM in [3] and in [21] were 104% and 85%, respectively. In addition, the IC50 in the series with HepG2 and with A-431 was above 30 µM in each case. Besides, the Activity result in [7] and in [14] was “Non-Toxic” each time.
